The record followed here is ChEMBL document CHEMBL1136634, “Synthesis and photoreactivity of caged blockers for glutamate transporters” (Bioorg Med Chem Lett, 2003).

The nature of data set [1]: Glutamate uptake inhibition assay on glutamate transporters (excitatory amino acid transporters EAAT2) stably expressed on MDCK cells after 10 min U.V irradiation. It is filed as cell-based. As to conditions: Canis lupus familiaris, light or radiation study. Summed up:
(§1)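 Before assay, caged compound in PBS(+) (1 mM CaCl2, 1 mM MgCl2, pH 7.4) was held in 1 mm quartz cuvettes in a dark box and irradiated with a 365 nm UV hand lamp at room temperature. Relative specific uptake came from three experiments, and IC50 was derived.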

Data set [2] can be described thus: Glutamate uptake inhibition assay on glutamate transporters (excitatory amino acid transporters EAAT2) stably expressed on MDCK cells after 20 min U.V irradiation. It counts as cell-based. As to conditions: Canis lupus familiaris, light or radiation study. Summed up: as §1
The nature of data set [3]: Glutamate uptake inhibition assay on glutamate transporters (excitatory amino acid transporters EAAT2) stably expressed on MDCK cells after 1 min U.V irradiation. As to conditions: Canis lupus familiaris, light or radiation study. It counts as cell-based. Summed up:
as §1

Data set [4] in a line: Glutamate uptake inhibition assay on glutamate transporters (excitatory amino acid transporters EAAT2) stably expressed on MDCK cells after 5 min U.V irradiation. As to conditions: Canis lupus familiaris, light or radiation study. It is filed as cell-based. Summed up:
as §1

Data set [5] can be described thus: Glutamate uptake inhibition assay on glutamate transporters (excitatory amino acid transporters EAAT2) stably expressed on MDCK cells before U.V radiation. It is filed as cell-based. As to conditions: Canis lupus familiaris.
The nature of data set [6]: Half-life was determined. It counts as ADME. As to conditions: human.
A short description of data set [7]: Glutamate uptake inhibition assay on EAAT2 stably expressed on MDCK cells. It is filed as cell-based, Canis lupus familiaris.

As for `N[C@H](C(=O)OCc1cc(=O)oc2cc(OCC(=O)O)ccc12)[C@H](OCc1ccccc1)C(=O)O`, the IC50 (in general, the concentration that gives 50% inhibition) in data set [1] came out at 7 µM; in data set [2], 5.6 µM; in data set [3], 24 µM; in data set [4], 8.6 µM; in data set [5], 124 µM. Also, the half-life – broadly, the time needed for the level to fall by half in the phase considered – in data set [6] was 3.7 min.

In data set [7] (Canis lupus familiaris, MDCK), `COc1ccc2c(COC(=O)[C@@H](N)[C@H](OCc3ccccc3)C(=O)O)cc(=O)oc2c1` had an IC50 of 124 µM. In addition, in data set [6], the half-life was determined as 3.9 min.

`N[C@H](C(=O)O)[C@H](OCc1ccccc1)C(=O)O` came in with an IC50 in data set [5] of 1.3 µM. That is a single-digit micromolar value.

Take `COc1cc(C(C)OC(=O)[C@@H](N)[C@H](OCc2ccccc2)C(=O)O)c([N+](=O)[O-])cc1OC` (stereo in doubt; 3a): the IC50 in data set [7] (mdck) was found to be 103 µM. The molecule further returned a T1/2 in data set [6] of 57.2 min.

In turn, `COc1cc(C(C)OC(=O)[C@@H](N)[C@H](OCc2ccccc2)C(=O)O)c([N+](=O)[O-])cc1OC` (stereo in doubt; 3b) had an IC50 in data set [7] (Canis lupus familiaris, MDCK) of 111 µM. In addition, the half-life in data set [6] was found to be 45.2 min.
